# Shown are actives, neighbours in structure and some others; about 3.9% of the full set was active somewhere.
# CHO parental Ca = signal in parental CHO cells, OX1R antagonist counter-screen; parental CHO-K1, ATP-induced calcium, Fluo-8 fluorescence; 330,000 compounds, 0.63% hits; inhibition, % at 5.6 µM;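 active = inhibition above that plate's mean sample inhibition plus 3 SD, cut at about 26% in these data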
#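 test system = CHO parental line | reagent = ATP stimulus | measured by = intracellular calcium via Fluo-8 no-wash fluorescent dye | control set = ATP and no-ATP DMSO wells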
# OX1R antag-1 = blocks the human orexin 1 receptor. O43613. CHO/OX1R cells, Fluo-8 calcium fluorescence, orexin A. inhibition, % at 5 µM. 330,000 compounds, 0.43% hits. AID 434989;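 active = inhibition above its plate's threshold, mean inhibition of all tested compounds on the plate plus 3 SD, cut at about 37% in these data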
# Target sequence (O43613 whole entry, looked up): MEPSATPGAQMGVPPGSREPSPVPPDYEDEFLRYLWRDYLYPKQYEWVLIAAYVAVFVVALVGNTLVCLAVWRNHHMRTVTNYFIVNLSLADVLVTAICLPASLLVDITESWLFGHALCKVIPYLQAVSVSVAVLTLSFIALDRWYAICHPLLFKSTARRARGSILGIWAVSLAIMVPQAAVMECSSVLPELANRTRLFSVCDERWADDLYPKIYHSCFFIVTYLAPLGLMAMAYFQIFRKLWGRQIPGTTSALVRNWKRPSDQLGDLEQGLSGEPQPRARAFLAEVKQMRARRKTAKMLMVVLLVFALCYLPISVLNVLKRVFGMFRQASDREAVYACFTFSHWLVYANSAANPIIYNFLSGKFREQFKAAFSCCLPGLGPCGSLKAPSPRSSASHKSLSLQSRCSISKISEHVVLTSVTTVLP
# OX1R antag-2 = antagonists of human orexin 1 receptor (OX1R); O43613; OX1R-expressing cells, FRET antagonist read-out; inhibition, % at 6.6 µM; 330,000 compounds, 1.8% hits; AID 485270; in the data active = inhibition mostly above about 38%, no sharp cut-off; inactive = mostly below about 40%
# TAAR1 antagonist = antagonists of human TAAR1. CHO RD-HGA16 TAAR1, Fluo-8 calcium fluorescence, antagonist. inhibition, % at 3 µM. 360,000 compounds, 1.5% hits;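 active = inhibition above a per-plate cutoff, the mean inhibition of test compounds on that plate plus 3 SD, cut at about 49% in these data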
# Target sequence (Q96RJ0 whole entry, looked up): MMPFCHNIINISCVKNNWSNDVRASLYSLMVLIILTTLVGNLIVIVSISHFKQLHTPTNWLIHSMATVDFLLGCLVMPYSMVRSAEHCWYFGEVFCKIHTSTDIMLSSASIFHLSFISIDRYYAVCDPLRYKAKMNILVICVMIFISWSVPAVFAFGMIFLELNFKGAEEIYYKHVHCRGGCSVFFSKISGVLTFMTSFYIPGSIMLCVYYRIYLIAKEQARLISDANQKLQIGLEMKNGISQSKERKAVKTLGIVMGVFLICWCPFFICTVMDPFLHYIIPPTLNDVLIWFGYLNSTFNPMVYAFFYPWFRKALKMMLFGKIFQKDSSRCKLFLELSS
#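 Test system: RD-HGA16 CHO cells with stable hTAAR1 and Gα16 / Probe or stimulus: EC80 β-phenethylamine stimulus / Times: seeding 17-24 h prior, 75-min 37 °C, 30-min RT dye loading / Detection: Fluo-8 calcium-sensitive fluorescence / Read-out basis: % inhibition scaled between DMSO and EC80 PEA controls / Repeats: singlicate, one well per test compound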
# TAAR1 ag = agonists of human TAAR1. Q96RJ0. CHO RD-HGA16 TAAR1, Fluo-8 calcium fluorescence; vehicle wells 0%, saturating PEA agonist 100%. activation, % at 3 µM. 360,000 compounds, 0.99% hits;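 active = activation above the mean activation of all test compounds in the run plus 3 SD, cut at about 38% in these data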
#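 Benchmarks: low control DMSO, high control PEA (EC100); System: CHO RD-HGA16 cells carrying human TAAR1 plus Gα16; Detection: Fluo-8 fluorescence, 5 s baseline then 140 s kinetic read; Schedule: 17-24 h plating, Fluo-8 75 min 37 °C, 30 min RT; Read-out basis: % activation from peak over basal fluorescence ratio, DMSO-to-PEA scaled.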
# nonsel antag count = nonselective antagonism, TAAR1 counter-screen | 2,400 compounds, 77% hits | AID 651780 | inhibition, % at 3 µM | shares compounds with TAAR1 antagonist | counterscreen cell line, calcium fluorescence, antagonist mode; in the data active = inhibition above about 22%;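 also: CHO-Ga16 host cells stimulated with ATP at an EC80 level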
# TAAR1 ant conf = human TAAR1 antagonism, confirmed; TAAR1-expressing cells, fluorescence antagonist read-out; 2,400 compounds, 40% hits; shares compounds with TAAR1 antagonist; inhibition, % at 3 µM; in the data active = inhibition above about 49%;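 also: CHO-Ga16 host cells challenged with agonist PEA near its EC80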
# Ga16 ag counter = counter-screen for TAAR1 antagonists: nonselective Ga16 agonists; shares compounds with TAAR1 antagonist; Ga16-expressing cells, calcium fluorescence, agonist counterscreen; activation, % at 3 µM; 2,400 compounds, 18% hits; in the data active = activation above about 12%
# TAAR1 ag count = counter-screen for human TAAR1 antagonists: TAAR1 agonists; hTAAR1 cell line, fluorescence activation, agonist mode; shares compounds with TAAR1 antagonist; activation, % at 3 µM; 2,400 compounds, 2% hits; in the data active = activation above about 37%;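 also: CHO cells stably expressing TAAR1 with calcium dye readout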
# Numbers stand for hits; i = inactive; nt = no result given.
SMILES,CHO parental Ca,OX1R antag-1,OX1R antag-2,TAAR1 antagonist,TAAR1 ag,nonsel antag count,TAAR1 ant conf,Ga16 ag counter,TAAR1 ag count
COC(=O)c1cccnc1Oc1ccccc1,i,i,i,i,i,nt,nt,nt,nt
CCOc1ccccc1NC(=O)c1cc(-c2ccccn2)nc2ccccc12,i,i,i,55.4,i,i,i,i,i
O=C(NCCn1cc(SCc2ccccc2)c2ccccc21)c1c(F)cccc1F,70.0,i,i,85.4,i,32.2,i,i,i
COC(=O)C1=C(C)N(Cc2cccc(C(F)(F)F)c2)C(=NCC2CC2)NC1c1ccccc1C(F)(F)F (stereo unspecified),nt,nt,nt,i,i,nt,nt,nt,nt
CC(C)[C@@H]1CC[C@@H](C)C[C@H]1O,nt,nt,nt,i,i,nt,nt,nt,nt
COc1ccc(N(C)C(=O)C2CCCN2S(=O)(=O)c2cccc3nsnc23)cc1 (stereo unspecified),i,i,i,i,i,nt,nt,nt,nt
CCN=C(NCC)SC1CC(=O)N(c2ccc(F)cc2)C1=O (stereo unspecified),i,i,i,89.7,i,28.1,56.9,i,i
C[C@@H]1CN([C@@H](C)CO)C(=O)CCCn2cc(nn2)CO[C@H]1CN(C)S(=O)(=O)c1ccc(Cl)cc1,nt,nt,nt,i,i,nt,nt,nt,nt
Cc1ccc(C(=O)OCC(=O)Nc2nc(-c3ccccc3)cs2)cc1NC(=O)c1ccco1,i,i,i,83,i,37,54,i,i
Cc1ccc(C(=O)NC(=S)NNC(=O)COc2ccccc2C)cc1,i,i,i,i,i,nt,nt,nt,nt
COc1ccc(N(C)S(=O)(=O)c2cccc(C(=O)OCC(=O)Nc3cc(C)ccc3OC)c2)cc1,nt,nt,nt,84.0,i,33.6,51.4,11.7,i
CCCCCCCCn1ccc(=N)cc1,i,i,i,i,i,nt,nt,nt,nt
COc1ccc(NC(=O)c2sc3ncnc(N4CCN(c5ccccn5)CC4)c3c2C)cc1Cl,i,i,i,80.5,i,48.5,55.0,12.8,i
O=c1cc(CCl)nc2sc3ccccc3n12,i,i,i,i,i,nt,nt,nt,nt
CCOC(=O)c1ccc(CNCc2ccc(Br)cc2)cc1,i,i,i,i,i,nt,nt,nt,nt
CC1CN(C(=O)c2ccc(N3CCCCC3)c([N+](=O)[O-])c2)CC(C)O1 (stereo unspecified),i,i,i,i,i,nt,nt,nt,nt
N=c1n(CC(=O)c2ccc([N+](=O)[O-])cc2)c2ccccc2n1Cc1ccccc1,i,i,i,i,i,nt,nt,nt,nt
Cc1ccc(-c2cc(C(=O)NNC(=O)c3csc(N4CCOCC4)n3)c3ccccc3n2)cc1,i,i,i,i,i,nt,nt,nt,nt
CCN1CCN(Cc2ccc(NC(=O)c3cccc(-c4ccc5nc(NC(=O)C6CC6)sc5n4)c3)cc2C(F)(F)F)CC1,nt,nt,nt,65.7,i,44.2,59.7,i,i
COc1ccc(N(C)S(=O)(=O)c2cccc(C(=O)Nc3nc(C)c(C(C)=O)s3)c2)cc1,i,i,i,62,i,38,57,15,i
COc1c(C)cc(C(=O)C2CCCN(C(=O)c3cc(C)on3)C2)cc1C (stereo unspecified),i,i,i,i,i,nt,nt,nt,nt
COc1ccc(-c2[nH]c(-c3ccccc3)nc2SCC(=O)Nc2nccs2)cc1,i,i,i,49,i,i,i,i,i
COc1ccc(OCC(=O)Nc2cc(S(=O)(=O)N3CCCCC3)ccc2OC)cc1,i,i,i,i,i,nt,nt,nt,nt
Cn1cc(CN2CCCC(C(=O)Nc3cccc(-c4cc5ccccc5[nH]4)c3)C2)cn1 (stereo unspecified),i,i,i,i,i,nt,nt,nt,nt
OC[C@@H]1CN(Cc2ccco2)C[C@H](n2cnc3c(Nc4ccccc4)ncnc32)O1,nt,nt,nt,i,i,nt,nt,nt,nt
SMILES,CHO parental Ca,OX1R antag-1,OX1R antag-2,TAAR1 antagonist,TAAR1 ag,nonsel antag count,TAAR1 ant conf,Ga16 ag counter,TAAR1 ag count
O=C(NCCN1C(=O)S/C(=C\c2ccccc2)C1=O)C1CCN(S(=O)(=O)c2cccs2)CC1,i,i,i,67,i,46,52,15,i
CCOC(=O)c1c(C)oc2c1cc(O)c1ccccc12,i,i,i,i,i,nt,nt,nt,nt
COc1ccc(OC)c(CN2CCCC(C(=O)N3CCCCC3)C2)c1 (stereo unspecified),i,i,i,106.2,i,i,i,i,i
COCCNC(=O)c1cc(-c2ccc(-c3ccccc3)cc2)nc2ccccc12,i,i,i,55,i,25,i,i,i
COc1cccc(NC(=O)c2cnc(NS(=O)(=O)c3ccccc3)nc2)c1,nt,nt,nt,i,i,nt,nt,nt,nt
Cc1nc2ccccc2c2c(N)c3ccccc3n12,i,i,i,56.4,i,22.3,i,i,i
CCCCn1c(NC(=O)c2ccccc2)c(C#N)c2nc3ccccc3nc21,nt,nt,nt,i,i,nt,nt,nt,nt
COc1ccc(CN2CCN(C(c3ccc(F)cc3)c3ccc(F)cc3)CC2)c(OC)c1OC,i,i,i,56,i,i,i,i,i
O=C1N[C@@H](c2ccccc2)COC(=O)[C@@H](Cc2ccc(F)cc2)CC/C=C/C[C@H]1CC(=O)N(CCO)Cc1ccccc1,i,i,i,70.9,i,31.5,55.8,13.8,i
Cc1ccc(S(=O)(=O)N2CCOCC2)cc1NC(=O)COc1ccc(C(=O)c2ccccc2)cc1,i,i,i,81.5,i,36.9,58.6,13.7,i
Cc1cc(C)c(-n2c(C)cc(/C=C3/NC(=O)NC3=O)c2C)c(C)c1,i,i,i,i,i,nt,nt,nt,nt
COc1ccccc1Nc1nnc(SCc2cc(=O)n3cc(C)ccc3n2)s1,i,i,i,69,i,30,i,i,i
COc1ccc(OC)c(CN2CCN(C(=O)c3cccc(S(=O)(=O)N(C)c4ccccc4)c3)CC2)c1,nt,nt,nt,i,i,nt,nt,nt,nt
CC(C)NC(=O)C1(C)CN(S(C)(=O)=O)CC(=O)N1Cc1ccc2c(c1)OCO2 (stereo unspecified),nt,nt,nt,i,i,nt,nt,nt,nt
COc1ccc(-c2cscc2N)cc1,nt,nt,nt,i,i,nt,nt,nt,nt
O=C(NCCCCc1ccccc1)C1CC(c2ccc(C(F)(F)F)cc2)=NO1 (stereo unspecified),i,i,i,84.3,i,23.0,i,i,i
Cc1ccccc1OCC(=O)NS(=O)(=O)c1ccc(Cl)cc1,i,i,i,i,i,nt,nt,nt,nt
COc1cc(C2CC(=O)c3c([nH]c(C(=O)OCCOC(C)C)c3C)C2)cc(OC)c1OC (stereo unspecified),30.7,i,i,64.0,i,34.9,i,11.5,i
CCCNC(=O)C1(C)CCN(CCOc2ccc(Cl)cc2)C1 (stereo unspecified),nt,nt,nt,i,i,nt,nt,nt,nt
COc1ccc(C2=NOC(Cn3nc(C(=O)NCc4cccc(Br)c4)cc3-c3ccccc3)C2)cc1 (stereo unspecified),i,i,i,57,i,30,i,i,i

# Bioassay records: PubChem BioAssay, The Scripps Research Institute Molecular Screening Center
